Test results taken from ChEMBL document CHEMBL1681778, “Synthesis and biological evaluation of 2,4-diaminoquinazoline derivatives as novel heat shock protein 90 inhibitors” (Bioorg Med Chem Lett, 2011).
One block for each compound: values may come before it. Calls of active or inactive are those of the source. The calls are words filed in the database; no cut-off is given here.

Assays:
DU-145 [1] = test: Cytotoxicity against human DU145 cells after 2 days by MTT assay; type: functional, cell-based; details: DU-145, 48 h
In short: (§1)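 Cells grown in RPMI 1640 with 10% heat-inactivated FBS at 37 °C and 5% CO2. Seeded at 3 × 10³ cells/well, then given a range of sample concentrations in duplicate for two days. Read by MTT-type dye and solubilization/stop solution, left overnight at room temperature to dissolve formazan, with OD at 570 nm.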

HT-29 [2] = test: Cytotoxicity against human HT-29 cells after 2 days by MTT assay; type: functional, cell-based; details: HT-29, 48 h; in short: as §1
HCT-116 [3] = test: Cytotoxicity against human HCT116 cells after 2 days by MTT assay; type: functional, cell-based; details: HCT-116, 48 h; in short: as §1
[4] = Cytotoxicity against human A375P cells after 2 days by MTT assay; type: functional, cell-based; details: 48 h; in short: as §1
MCF7 [5] = test: Cytotoxicity against human MCF7 cells after 2 days by MTT assay; type: functional, cell-based; details: MCF7, 48 h; in short: as §1
DU-145 [6] = test: Cytotoxicity against human DU145 cells at 10 uM after 2 days by MTT assay; type: functional; details: DU-145, 48 h
HT-29 [7] = test: Cytotoxicity against human HT-29 cells at 10 uM after 2 days by MTT assay; type: functional; details: HT-29, 48 h
HCT-116 [8] = test: Cytotoxicity against human HCT116 cells at 10 uM after 2 days by MTT assay; type: functional; details: HCT-116, 48 h
MCF7 [9] = test: Cytotoxicity against human MCF7 cells at 10 uM after 2 days by MTT assay; type: functional; details: MCF7, 48 h
[10] = biological target: T1, Heat shock protein HSP90 (Homo sapiens) (UniProt P07900+P08238); test: Inhibition of HSP90 in human MCF7 cells assessed as reduction of Her2 protein level at 5 uM after 24 hrs by Western blotting relative to control; type: cell-based
In short: (§2)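 MCF-7 cells seeded at 10⁵ cells/well and grown to 60% confluency. Treated with compounds at 5 µM in 0.4% DMSO for 24 h, with DMSO alone as control. Her2 and Hsp70 levels detected by western blot.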

[11] = biological target: T1, Heat shock protein HSP90 (Homo sapiens); test: Inhibition of HSP90 in human MCF7 cells assessed as induction of HSP70 expression at 5 uM after 24 hrs by Western blotting; type: cell-based; in short: as §2
[12] = Cytotoxicity against human A375P cells at 10 uM after 2 days by MTT assay; type: functional; details: 48 h

inhibition [10]: > 50%
inhibition [11]: Active
SMILES: Cc1cccc(N2CCN(CCCCNc3nc(NCc4ccco4)c4ccccc4n3)CC2)c1C
IC50 (DU-145 [1]): 1.07 µM
IC50 (HT-29 [2]): 0.86 µM
IC50 (HCT-116 [3]): 0.84 µM
IC50 [4]: 3.9 µM
IC50 (MCF7 [5]): 3.14 µM
inhibition at 10 µM (DU-145 [6]): 93.6%
inhibition at 10 µM (HT-29 [7]): 94.2%
inhibition at 10 µM (HCT-116 [8]): 94.3%
inhibition at 10 µM (MCF7 [9]): 95.8%

SMILES: c1coc(CNc2nc(NCCCN3CCCC3)nc3ccccc23)c1
IC50 (DU-145 [1]): 35.3 µM
IC50 (HT-29 [2]): 6.01 µM
IC50 (HCT-116 [3]): 16.1 µM
IC50 [4]: 19.4 µM
inhibition at 10 µM (DU-145 [6]): 40.1%
inhibition at 10 µM (HT-29 [7]): 87.5%
inhibition at 10 µM (HCT-116 [8]): 67.5%

SMILES: Fc1ccc2nc(NCCN3CCOCC3)nc(NCc3ccco3)c2c1
inhibition at 10 µM (DU-145 [6]): 27.8%
inhibition at 10 µM (HT-29 [7]): 9.68%
inhibition at 10 µM (HCT-116 [8]): 12.8%
inhibition at 10 µM [12]: 28.6%

SMILES: CCCCNc1nc(NCc2ccco2)c2cc(F)ccc2n1
IC50 (DU-145 [1]): 5.91 µM
IC50 (HT-29 [2]): 3.04 µM
IC50 (HCT-116 [3]): 4.31 µM
IC50 [4]: 8.48 µM
inhibition at 10 µM (DU-145 [6]): 75.4%
inhibition at 10 µM (HT-29 [7]): 88.1%
inhibition at 10 µM (HCT-116 [8]): 87.8%

SMILES: Fc1ccc2nc(NCCCCN3CCOCC3)nc(NCc3ccco3)c2c1
IC50 (DU-145 [1]): 6.46 µM
IC50 (HT-29 [2]): 1.36 µM
IC50 (HCT-116 [3]): 2.14 µM
IC50 [4]: 4.44 µM
inhibition at 10 µM (DU-145 [6]): 57.6%
inhibition at 10 µM (HT-29 [7]): 76.8%
inhibition at 10 µM (HCT-116 [8]): 82%
inhibition at 10 µM [12]: 62%

SMILES: Fc1ccc2nc(NCCCCN3CCN(c4cccc(Cl)c4Cl)CC3)nc(NCc3ccco3)c2c1
IC50 (DU-145 [1]): 0.67 µM
IC50 (HT-29 [2]): 0.39 µM
IC50 (HCT-116 [3]): 0.52 µM
IC50 [4]: 2.65 µM
inhibition at 10 µM (DU-145 [6]): 95.5%
inhibition at 10 µM (HT-29 [7]): 96.3%
inhibition at 10 µM (HCT-116 [8]): 97.1%
inhibition at 10 µM [12]: 97.3%

SMILES: c1coc(CNc2nc(NCCCCN3CCOCC3)nc3ccccc23)c1
IC50 (DU-145 [1]): 6.24 µM
IC50 (HT-29 [2]): 1.34 µM
IC50 (HCT-116 [3]): 2.1 µM
IC50 [4]: 5.23 µM
inhibition at 10 µM (DU-145 [6]): 52.3%
inhibition at 10 µM (HT-29 [7]): 68.7%
inhibition at 10 µM (HCT-116 [8]): 79.8%
inhibition at 10 µM [12]: 59.2%

SMILES: COc1cccc2c1C(=O)c1c(O)c3c(c(O)c1C2=O)C[C@@](O)(C(=O)CO)C[C@@H]3O[C@H]1C[C@H](N)[C@H](O)[C@H](C)O1 [DOXORUBICIN]
IC50 (HT-29 [2]): 0.82 µM

SMILES: CN(C)CCNc1nc(NCc2ccco2)c2ccccc2n1
inhibition at 10 µM (DU-145 [6]): 20%
inhibition at 10 µM (HT-29 [7]): 21.7%

SMILES: Fc1ccc2nc(NCCN3CCN(c4cccc(Cl)c4Cl)CC3)nc(NCc3ccco3)c2c1
IC50 (HCT-116 [3]): 1.01 µM
IC50 [4]: 2.42 µM
inhibition at 10 µM (MCF7 [9]): 95.5%

SMILES: COc1ccc(Nc2nc(NCc3ccco3)c3ccccc3n2)cc1
IC50 (DU-145 [1]): 35 µM
IC50 (HT-29 [2]): 12.2 µM
inhibition at 10 µM (MCF7 [9]): 64.5%

SMILES: CCN(CC)CCNc1nc(NCc2ccco2)c2ccccc2n1
IC50 (DU-145 [1]): > 100 µM
IC50 (HT-29 [2]): 11.3 µM
IC50 (HCT-116 [3]): 25.9 µM
IC50 [4]: 34.9 µM
inhibition at 10 µM (DU-145 [6]): 28.5%
inhibition at 10 µM (HT-29 [7]): 75.1%
inhibition at 10 µM (HCT-116 [8]): 62.6%

SMILES: Cc1cccc(N2CCN(CCCNc3nc(NCc4ccco4)c4cc(F)ccc4n3)CC2)c1C
IC50 (DU-145 [1]): 2.66 µM
IC50 (HT-29 [2]): 1.05 µM
IC50 (HCT-116 [3]): 1.14 µM
IC50 [4]: 2.83 µM
inhibition at 10 µM (DU-145 [6]): 95.9%
inhibition at 10 µM (HT-29 [7]): 96.7%
inhibition at 10 µM (HCT-116 [8]): 97.3%
inhibition at 10 µM [12]: 97.6%

SMILES: c1coc(CNc2nc(NCCN3CCOCC3)nc3ccccc23)c1
IC50 (MCF7 [5]): 2.12 µM
inhibition at 10 µM (MCF7 [9]): 95.8%

inhibition [10]: < 50%
inhibition [11]: Active
SMILES: Cc1cccc(N2CCN(CCCNc3nc(NCc4ccco4)c4ccccc4n3)CC2)c1C
IC50 (DU-145 [1]): 0.93 µM
IC50 (HT-29 [2]): 0.84 µM
IC50 (HCT-116 [3]): 0.77 µM
IC50 [4]: 3.04 µM
IC50 (MCF7 [5]): 3.31 µM
inhibition at 10 µM (DU-145 [6]): 91.5%
inhibition at 10 µM (HT-29 [7]): 94%
inhibition at 10 µM (HCT-116 [8]): 93.2%
inhibition at 10 µM (MCF7 [9]): 95.9%

SMILES: CCN(CC)CCNc1nc(NCc2ccco2)c2cc(F)ccc2n1
inhibition at 10 µM (DU-145 [6]): 26.6%
inhibition at 10 µM (HT-29 [7]): 27.5%
inhibition at 10 µM (HCT-116 [8]): 26.4%
inhibition at 10 µM [12]: 7.67%

SMILES: CCCCCNc1nc(NCc2ccco2)c2ccccc2n1
IC50 (DU-145 [1]): 11.5 µM
IC50 (HT-29 [2]): 6.73 µM

inhibition [10]: < 50%
inhibition [11]: Active
SMILES: Cc1cccc(N2CCN(CCCCNc3nc(NCc4ccco4)c4cc(F)ccc4n3)CC2)c1C
IC50 (DU-145 [1]): 3.32 µM
IC50 (HT-29 [2]): 1.83 µM
IC50 (HCT-116 [3]): 0.82 µM
IC50 [4]: 3.28 µM
IC50 (MCF7 [5]): 3.13 µM
inhibition at 10 µM (DU-145 [6]): 93.4%
inhibition at 10 µM (HT-29 [7]): 96.1%
inhibition at 10 µM (HCT-116 [8]): 97.4%
inhibition at 10 µM [12]: 97.5%
inhibition at 10 µM (MCF7 [9]): 97.7%

SMILES: COc1ccc(Nc2nc(NCc3ccco3)c3cc(F)ccc3n2)cc1
IC50 (DU-145 [1]): 11.6 µM
IC50 (HT-29 [2]): 4.34 µM
IC50 (HCT-116 [3]): 6.15 µM
IC50 [4]: 7.66 µM
inhibition at 10 µM (DU-145 [6]): 55.4%
inhibition at 10 µM (HT-29 [7]): 86.2%
inhibition at 10 µM (HCT-116 [8]): 74%

SMILES: CCCCNc1nc(NCc2ccco2)c2cccc(F)c2n1
IC50 (HCT-116 [3]): 1.33 µM
IC50 [4]: 2.63 µM
inhibition at 10 µM (MCF7 [9]): 87%

SMILES: Fc1ccc2nc(NCCCN3CCOCC3)nc(NCc3ccco3)c2c1
IC50 (DU-145 [1]): > 100 µM
IC50 (HT-29 [2]): 9.32 µM
IC50 (HCT-116 [3]): 25.3 µM
IC50 [4]: 22.5 µM
inhibition at 10 µM (DU-145 [6]): 26.7%
inhibition at 10 µM (HT-29 [7]): 83.1%
inhibition at 10 µM (HCT-116 [8]): 52.1%

SMILES: c1coc(CNc2nc(NCCCN3CCOCC3)nc3ccccc23)c1
IC50 (DU-145 [1]): 79.9 µM
IC50 (HT-29 [2]): 23.9 µM

SMILES: CCCCCNc1nc(NCc2ccco2)c2cc(F)ccc2n1
IC50 (DU-145 [1]): 7.24 µM
IC50 (HT-29 [2]): 4.03 µM
IC50 (HCT-116 [3]): 4.1 µM
IC50 [4]: 7.34 µM
inhibition at 10 µM (DU-145 [6]): 83.6%
inhibition at 10 µM (HCT-116 [8]): 94.2%
inhibition at 10 µM (MCF7 [9]): 94.4%

inhibition [10]: > 50%
inhibition [11]: Active
SMILES: Clc1cccc(N2CCN(CCCNc3nc(NCc4ccco4)c4ccccc4n3)CC2)c1Cl
IC50 (DU-145 [1]): 3.71 µM
IC50 (HT-29 [2]): 3.37 µM
IC50 (HCT-116 [3]): 3.36 µM
IC50 [4]: 3.36 µM
IC50 (MCF7 [5]): 2.98 µM
inhibition at 10 µM (DU-145 [6]): 93.2%
inhibition at 10 µM (HT-29 [7]): 94.1%
inhibition at 10 µM (HCT-116 [8]): 94.5%
inhibition at 10 µM (MCF7 [9]): 95.8%

inhibition [10]: > 50%
inhibition [11]: Active
SMILES: Clc1cccc(N2CCN(CCCCNc3nc(NCc4ccco4)c4ccccc4n3)CC2)c1Cl
IC50 (DU-145 [1]): 3.87 µM
IC50 (HT-29 [2]): 3.37 µM
IC50 (HCT-116 [3]): 3.2 µM
IC50 [4]: 3.75 µM
IC50 (MCF7 [5]): 2.97 µM
inhibition at 10 µM (DU-145 [6]): 94.3%
inhibition at 10 µM (HT-29 [7]): 94.8%
inhibition at 10 µM (HCT-116 [8]): 94.7%
inhibition at 10 µM (MCF7 [9]): 95.8%

SMILES: CCCCNc1nc(NCc2ccco2)c2ccccc2n1
IC50 (DU-145 [1]): 4.99 µM
IC50 (HT-29 [2]): 2.94 µM
IC50 (HCT-116 [3]): 5.47 µM
IC50 [4]: 9.2 µM
inhibition at 10 µM (DU-145 [6]): 89.9%
inhibition at 10 µM (HT-29 [7]): 92.3%
inhibition at 10 µM (HCT-116 [8]): 94.8%
inhibition at 10 µM (MCF7 [9]): 66.7%

SMILES: CN(C)CCCNc1nc(NCc2ccco2)c2ccccc2n1
IC50 (DU-145 [1]): 51 µM
IC50 (HT-29 [2]): 4.45 µM
